Results taken from ChEMBL document CHEMBL1629614, “Inhibition of methionyl-tRNA synthetase by REP8839 and effects of resistance mutations on enzyme activity” (Antimicrob Agents Chemother, 2009).
Values after ≈ are worked out from the molar mass of the structure shown.

What was measured:
Haemophilus influenzae = experiment: Antimicrobial activity against Haemophilus influenzae expressing MetRS gene; assay type: functional
Methionine--tRNA ligase [1] = molecular target: Methionine--tRNA ligase (Staphylococcus aureus subsp. aureus MW2, UniProt Q8NY00, L213W); experiment: Inhibition of Staphylococcus aureus MetRS L213W mutant
How it was run: (§1)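 Purified recombinant S. aureus MetRS (mutant, expressed in E. coli) was tested by ATP:PPi exchange with [32P]PPi, using 125 mM methionine and 100 μM ATP so that the IC50 sits above enzyme concentration. Inhibitor was in DMSO (8% final), over 1 μM to 0.05 nM. A sigmoidal fit gave the IC50, and Ki = IC50/[(1+[Met]/KmMet)(1+KmATP/[ATP])], with KmMet taken at that ATP level.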

Methionine--tRNA ligase [2] = molecular target: Methionine--tRNA ligase (Staphylococcus aureus subsp. aureus MW2, UniProt Q8NY00, I57N/V242F); experiment: Inhibition of Staphylococcus aureus MetRS I57N V242F mutant
Methionine--tRNA ligase [3] = molecular target: Methionine--tRNA ligase (Staphylococcus aureus subsp. aureus MW2, UniProt Q8NY00, V108M); experiment: Inhibition of Staphylococcus aureus MetRS V108M mutant; how it was run: as §1
Methionine--tRNA ligase [4] = molecular target: Methionine--tRNA ligase (Staphylococcus aureus subsp. aureus MW2, UniProt Q8NY00, G223C); experiment: Inhibition of Staphylococcus aureus MetRS G223C mutant; how it was run: as §1
Staphylococcus aureus [5] = experiment: Antimicrobial activity against Staphylococcus aureus expressing MetRS gene; assay type: functional
Streptococcus pneumoniae [6] = experiment: Antimicrobial activity against Streptococcus pneumoniae expressing MetRS1 gene; assay type: functional
Staphylococcus aureus [7] = experiment: Antimicrobial activity against Staphylococcus aureus expressing MetRS I57N mutant; assay type: functional
Staphylococcus aureus [8] = experiment: Antimicrobial activity against Staphylococcus aureus expressing MetRS G54S mutant; assay type: functional
Staphylococcus aureus [9] = experiment: Antimicrobial activity against Staphylococcus aureus expressing MetRS G54A A64P mutant; assay type: functional
Staphylococcus aureus [10] = experiment: Antimicrobial activity against Staphylococcus aureus expressing MetRS G223C mutant; assay type: functional
Methionine--tRNA ligase [11] = molecular target: Methionine--tRNA ligase (Staphylococcus aureus subsp. aureus MW2, UniProt Q8NY00, I238F/I57N); experiment: Inhibition of Staphylococcus aureus MetRS I57N I238F mutant
[12] = Inhibition of human cytoplasmic MetRS
How it was run: (§2)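 tRNA aminoacylation with scintillation proximity detection. Purified MetRS in 40 mM Tris-HCl pH 8.0, 10 mM Mg acetate, 2.5 mM ATP, 80 mM KCl, 2.5 mM DTT, BSA, [3H]methionine (7 μM Met), 1 μg/ml crude E. coli tRNA. Human enzymes had 0.2–0.6 mM spermine, and substrate, Mg and enzyme levels were optimized per ortholog. Inhibitor was a DMSO serial dilution, 1 μM to 0.05 nM (final), 8% DMSO final, 30 min at room temperature. Reactions were EDTA-stopped, and charged tRNA was captured on polylysine YSi beads at pH 2.0. IC50 came from a four-parameter logistic fit versus DMSO control.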

Staphylococcus aureus [13] = experiment: Antimicrobial activity against Staphylococcus aureus expressing MetRS I57N A247E mutant; assay type: functional
Methionine--tRNA ligase [14] = molecular target: Methionine--tRNA ligase (Staphylococcus aureus subsp. aureus MW2, UniProt Q8NY00, G54S); experiment: Inhibition of Staphylococcus aureus MetRS G54S mutant
Staphylococcus aureus [15] = experiment: Antimicrobial activity against Staphylococcus aureus expressing MetRS A247E mutant; assay type: functional
[16] = Inhibition of Streptococcus pneumoniae MetRS1; how it was run: as §2
Methionine--tRNA ligase [17] = molecular target: Methionine--tRNA ligase (Staphylococcus aureus subsp. aureus MW2, UniProt Q8NY00, I57N); experiment: Inhibition of Staphylococcus aureus MetRS I57N mutant; how it was run: as §1
Staphylococcus aureus [18] = experiment: Antimicrobial activity against Staphylococcus aureus expressing MetRS I57N I238F mutant; assay type: functional
Methionine--tRNA ligase [19] = molecular target: T1, Methionine--tRNA ligase (Haemophilus influenzae (strain ATCC 51907 / DSM 11121 / KW20 / Rd), UniProt P43828); experiment: Inhibition of Haemophilus influenzae MetRS; how it was run: as §2
T1 sequence (P43828 whole entry): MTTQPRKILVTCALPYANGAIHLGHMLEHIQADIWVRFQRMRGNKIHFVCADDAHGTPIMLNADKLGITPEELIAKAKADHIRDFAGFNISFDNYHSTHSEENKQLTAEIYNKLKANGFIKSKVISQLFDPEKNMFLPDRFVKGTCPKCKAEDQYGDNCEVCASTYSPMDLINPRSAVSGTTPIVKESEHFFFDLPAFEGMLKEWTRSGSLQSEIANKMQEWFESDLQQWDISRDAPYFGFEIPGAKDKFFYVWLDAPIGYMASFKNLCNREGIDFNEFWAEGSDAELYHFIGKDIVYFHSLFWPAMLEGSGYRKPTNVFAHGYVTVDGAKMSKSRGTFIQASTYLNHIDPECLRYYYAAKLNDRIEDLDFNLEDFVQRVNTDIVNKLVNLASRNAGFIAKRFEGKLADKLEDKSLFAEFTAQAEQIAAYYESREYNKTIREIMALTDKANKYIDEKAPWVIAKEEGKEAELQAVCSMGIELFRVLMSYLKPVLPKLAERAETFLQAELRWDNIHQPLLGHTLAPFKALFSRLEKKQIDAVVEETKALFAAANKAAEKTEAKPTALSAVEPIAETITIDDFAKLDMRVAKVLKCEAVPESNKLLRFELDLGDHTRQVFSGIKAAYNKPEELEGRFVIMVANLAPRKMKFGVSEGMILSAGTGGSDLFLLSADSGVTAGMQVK

Staphylococcus aureus [20] = experiment: Antimicrobial activity against Staphylococcus aureus expressing MetRS V108M mutant; assay type: functional
Staphylococcus aureus [21] = experiment: Antimicrobial activity against Staphylococcus aureus expressing MetRS I57N G54S mutant; assay type: functional
Staphylococcus aureus [22] = experiment: Antimicrobial activity against Staphylococcus aureus expressing MetRS I57N V242F mutant; assay type: functional
Staphylococcus aureus [23] = experiment: Antimicrobial activity against Staphylococcus aureus expressing MetRS L213W mutant; assay type: functional
Methionine--tRNA ligase [24] = molecular target: Methionine--tRNA ligase (Staphylococcus aureus subsp. aureus MW2, UniProt Q8NY00, A247E); experiment: Inhibition of Staphylococcus aureus MetRS A247E mutant; how it was run: as §1
[25] = Inhibition of Escherichia coli MetRS; how it was run: as §2
Methionine--tRNA ligase [26] = molecular target: Methionine--tRNA ligase (Staphylococcus aureus subsp. aureus MW2, UniProt Q8NY00, A64P/G54A); experiment: Inhibition of Staphylococcus aureus MetRS G54A A64P mutant
Methionine--tRNA ligase [27] = molecular target: Methionine--tRNA ligase (Staphylococcus aureus subsp. aureus MW2, UniProt Q8NY00, A247E/I57N); experiment: Inhibition of Staphylococcus aureus MetRS I57N A247E mutant
[28] = Inhibition of Staphylococcus aureus MetRS; how it was run: as §2
[29] = Inhibition of human mitochondrial MetRS; how it was run: as §2
Methionine--tRNA ligase [30] = molecular target: Methionine--tRNA ligase (Staphylococcus aureus subsp. aureus MW2, UniProt Q8NY00, G54S/I57N); experiment: Inhibition of Staphylococcus aureus MetRS I57N G54S mutant
Streptococcus pneumoniae [31] = experiment: Antimicrobial activity against Streptococcus pneumoniae expressing MetRS2 gene; assay type: functional
A549 = experiment: Cytotoxicity against human A549 cells by MTT assay; assay type: cell-based
[32] = Cytotoxicity against rat H42E cells by MTT assay; assay type: cell-based
Escherichia coli = experiment: Antimicrobial activity against Escherichia coli expressing MetRS gene; assay type: functional
[33] = Inhibition of Streptococcus pneumoniae MetRS2; how it was run: as §2

Q: With `C=C(F)c1sc(CNCCCNc2cc(=O)c3ccccc3[nH]2)c(C)c1Br` [BEDEROCIN] as the compound, how does the MIC (Haemophilus influenzae) read?
A: > 64 µg/mL

Q: And the Ki (Methionine--tRNA ligase [1])?
A: 0.04 nM

Q: What about the Ki (Methionine--tRNA ligase [2]) of the same compound?
A: 15 nM

Q: What about the Ki (Methionine--tRNA ligase [3]) of the same compound?
A: 0.11 nM

Q: What about the Ki (Methionine--tRNA ligase [4]) of the same compound?
A: 0.51 nM

Q: What about the MIC (Staphylococcus aureus [5]) of the same compound?
A: 0.12 µg/mL (≈ 0.266 µM)

Q: What about the MIC (Streptococcus pneumoniae [6]) of the same compound?
A: 0.12 µg/mL (≈ 0.266 µM)

Q: What about the MIC (Staphylococcus aureus [7]) of the same compound?
A: 8 µg/mL (≈ 17.8 µM)

Q: What about the MIC (Staphylococcus aureus [8]) of the same compound?
A: 16 µg/mL (≈ 35.5 µM)

Q: And the MIC (Staphylococcus aureus [9])?
A: 32 µg/mL (≈ 71.1 µM)

Q: What about the MIC (Staphylococcus aureus [10]) of the same compound?
A: 8 µg/mL (≈ 17.8 µM)

Q: What about the Ki (Methionine--tRNA ligase [11]) of the same compound?
A: 350 nM

Q: What about the Ki [12] of the same compound?
A: > 20000 nM

Q: And the MIC (Staphylococcus aureus [13])?
A: 32 µg/mL (≈ 71.1 µM)

Q: And the Ki (Methionine--tRNA ligase [14])?
A: 85 nM

Q: What about the MIC (Staphylococcus aureus [15]) of the same compound?
A: 4 µg/mL (≈ 8.88 µM)

Q: What about the Ki [16] of the same compound?
A: 0.055 nM

Q: And the Ki (Methionine--tRNA ligase [17])?
A: 0.08 nM

Q: And the MIC (Staphylococcus aureus [18])?
A: 32 µg/mL (≈ 71.1 µM)

Q: What about the Ki (Methionine--tRNA ligase [19]) of the same compound?
A: 225 nM

Q: And the MIC (Staphylococcus aureus [20])?
A: 8 µg/mL (≈ 17.8 µM)

Q: And the MIC (Staphylococcus aureus [21])?
A: 32 µg/mL (≈ 71.1 µM)

Q: And the MIC (Staphylococcus aureus [22])?
A: 32 µg/mL (≈ 71.1 µM)

Q: And the MIC (Staphylococcus aureus [23])?
A: 2 µg/mL (≈ 4.44 µM)

Q: And the Ki (Methionine--tRNA ligase [24])?
A: 0.06 nM

Q: And the Ki [25]?
A: 10 nM

Q: What about the Ki (Methionine--tRNA ligase [26]) of the same compound?
A: 1900 nM

Q: What about the Ki (Methionine--tRNA ligase [27]) of the same compound?
A: 60 nM

Q: What about the Ki [28] of the same compound?
A: 0.01 nM

Q: And the Ki [29]?
A: 23 nM

Q: And the Ki (Methionine--tRNA ligase [30])?
A: 900 nM

Q: What about the MIC (Streptococcus pneumoniae [31]) of the same compound?
A: 32 µg/mL (≈ 71.1 µM)

Q: And the IC50 (A549)?
A: > 20000 nM

Q: And the IC50 [32]?
A: > 20000 nM

Q: What about the MIC (Escherichia coli) of the same compound?
A: 16 µg/mL (≈ 35.5 µM)

Q: What about the Ki [33] of the same compound?
A: > 5000 nM
